Columns and labels:
E. coli GroEL/ES [1] = molecular target: T1, E. coli GroEL/ES (Escherichia coli, UniProt P0A6F5); test: (§1) Inhibition of Escherichia coli GroEL/GroES using Escherichia coli GroEL expressed in Escherichia coli DH5alpha cells and Escherichia coli GroES expressed in Escherichia coli BL21(DE3) cells assessed as reduction in pig heart native refolded MDH-mediated NADH production by micro plate reader analysis
In short: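 Native MDH counter-screen. GroEL/ES-dMDH refolding run 60 min at 37°C, then EDTA-quenched without compound. IC50 averaged from at least triplicate.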

E. coli GroEL/ES [2] = molecular target: T1, E. coli GroEL/ES; test: (§2) Inhibition of Escherichia coli GroEL/GroES using Escherichia coli GroEL expressed in Escherichia coli DH5alpha cells and Escherichia coli GroES expressed in Escherichia coli BL21(DE3) cells assessed as inhibition of denatured rhodanese refolding by measuring reduction in thiocyanate production incubated for 60 mins by micro plate reader analysis
In short: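 Urea-denatured rhodanese bound to GroEL/GroES in folding buffer containing thiosulfate. After 60 min at 37°C, thiocyanate reaction (KCN, thiosulfate, phosphate) run, then formaldehyde quench and ferric nitrate added. Fe(SCN)3 read at 460 nm after 15 min RT, with protein-free baseline plates.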

Bacillus subtilis = test: Antibacterial activity against Bacillus subtilis 168 assessed as reduction in bacterial growth incubated for 6 to 8 hrs; type: functional, organism-based; settings: subsp. subtilis str. 168
[3] = Cytotoxicity against human THLE3 cells assessed as reduction in cell viability after 48 hrs by alamar blue assay; type: cell-based; settings: THLE3, 48 h
Staphylococcus aureus [4] = test: Antibacterial activity against methicillin resistant Staphylococcus aureus subsp. aureus HPV107 (ATCC BAA-44) assessed as reduction in bacterial growth incubated for 6 to 8 hrs; type: functional, organism-based
In short: (§3)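 Broth proliferation assay. S. aureus and MRSA grown in ATCC Medium 18, other pathogens in Brain Heart Infusion. Stagnant incubation at 37°C under breathable seal. OD600 read at mid-log (6-8 h) and corrected with bacteria-free baseline plates. EC50 by variable-slope nonlinear fit, at least triplicate.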

Escherichia coli [5] = test: Antibacterial activity against Escherichia coli DH5alpha assessed as reduction in bacterial growth incubated for 6 to 8 hrs; type: functional, organism-based; settings: DH5[alpha]
[6] = tested on: Klebsiella pneumoniae subsp. pneumoniae; test: Antibacterial activity against multidrug resistant Klebsiella pneumoniae subsp. pneumoniae NCTC 9633 (ATCC 13883) assessed as reduction in bacterial growth incubated for 6 to 8 hrs; type: functional, organism-based; in short: as §3
HSP60/HSP10 [7] = molecular target: T2, HSP60/HSP10 (Homo sapiens, UniProt P10809); test: Inhibition of human HSP60/HSP10 expressed in Escherichia coli Rosetta2(DE3) cells assessed as reduction in denatured pig heart MDH ATPase activity by malachite green dye based assay
Pseudomonas aeruginosa = test: Antibacterial activity against multidrug resistant Pseudomonas aeruginosa NCTC 10332 (ATCC 10145) assessed as reduction in bacterial growth incubated for 6 to 8 hrs; type: functional, organism-based; in short: as §3
Escherichia coli [8] = test: Antibacterial activity against Escherichia coli SM101 assessed as reduction in bacterial growth incubated for 12 hrs by UV-Vis spectrophotometric analysis; type: functional, organism-based; settings: SM101, 12 h
E. coli GroEL/ES [9] = molecular target: T1, E. coli GroEL/ES; test: Inhibition of Escherichia coli GroEL/GroES using Escherichia coli GroEL expressed in Escherichia coli DH5alpha cells and Escherichia coli GroES expressed in Escherichia coli BL21(DE3) cells assessed as reduction in denatured pig heart MDH ATPase activity by malachite green dye based assay
Enterobacter cloacae = test: Antibacterial activity against multidrug resistant Enterobacter cloacae subsp. cloacae CDC 442-68 (ATCC 13047) assessed as reduction in bacterial growth incubated for 6 to 8 hrs; type: functional, organism-based; in short: as §3
Enterococcus faecium = test: Antibacterial activity against multidrug resistant Enterococcus faecium NCTC 7171 (ATCC 19434) assessed as reduction in bacterial growth incubated for 6 to 8 hrs; type: functional, organism-based; in short: as §3
E. coli GroEL/ES [10] = molecular target: T1, E. coli GroEL/ES; test: as §2, with “pig heart MDH” for “rhodanese”, “NADH” for “thiocyanate”
In short: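 Denatured MDH (guanidine-HCl/DTT, 30 min RT) bound to GroEL with GroES in Tris pH 7.4, KCl, MgCl2, DTT buffer. 60 min at 37°C, EDTA quench to 100 mM. Refolded MDH activity read with mesoxalate/NADH at 340 nm. Log-averaged IC50 from replicates.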

HSP60/HSP10 [11] = molecular target: T2, HSP60/HSP10; test: Inhibition of human HSP60/HSP10 expressed in Escherichia coli Rosetta2(DE3) cells assessed as inhibition of denatured pig heart MDH refolding by measuring reduction in NADH production incubated for 60 mins by micro plate reader analysis
In short: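 Pig heart MDH was denatured in guanidine-HCl (dMDH) and complexed with HSP60, then HSP10, in Tris pH 7.4/KCl/MgCl2/DTT buffer. EDTA quench (100 mM final); refolded MDH activity was followed with mesoxalate/NADH at 340 nm.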

Acinetobacter baumannii = test: Antibacterial activity against multidrug resistant Acinetobacter baumannii 2208 (ATCC 19606) assessed as reduction in bacterial growth incubated for 6 to 8 hrs; type: functional; in short: as §3
Staphylococcus aureus [12] = test: Antibacterial activity against methicillin susceptible Staphylococcus aureus subsp. aureus Seattle 1945 (ATCC 25923) assessed as reduction in bacterial growth incubated for 6 to 8 hrs
Escherichia coli [13] = test: Antibacterial activity against acrB-deficient Escherichia coli MC4100 assessed as reduction in bacterial growth incubated for 6 to 8 hrs; type: functional, organism-based
HEK293 = test: Cytotoxicity against HEK293 cells assessed as reduction in cell viability after 48 hrs by alamar blue assay; type: cell-based; settings: Homo sapiens, HEK293, 48 h
E. coli GroEL/ES [14] = molecular target: T1, E. coli GroEL/ES; test: as §1, with “in” for “in pig heart”, “rhodanese-mediated thiocyanate” for “MDH-mediated NADH”

T1 sequence (P0A6F5 whole entry, looked up): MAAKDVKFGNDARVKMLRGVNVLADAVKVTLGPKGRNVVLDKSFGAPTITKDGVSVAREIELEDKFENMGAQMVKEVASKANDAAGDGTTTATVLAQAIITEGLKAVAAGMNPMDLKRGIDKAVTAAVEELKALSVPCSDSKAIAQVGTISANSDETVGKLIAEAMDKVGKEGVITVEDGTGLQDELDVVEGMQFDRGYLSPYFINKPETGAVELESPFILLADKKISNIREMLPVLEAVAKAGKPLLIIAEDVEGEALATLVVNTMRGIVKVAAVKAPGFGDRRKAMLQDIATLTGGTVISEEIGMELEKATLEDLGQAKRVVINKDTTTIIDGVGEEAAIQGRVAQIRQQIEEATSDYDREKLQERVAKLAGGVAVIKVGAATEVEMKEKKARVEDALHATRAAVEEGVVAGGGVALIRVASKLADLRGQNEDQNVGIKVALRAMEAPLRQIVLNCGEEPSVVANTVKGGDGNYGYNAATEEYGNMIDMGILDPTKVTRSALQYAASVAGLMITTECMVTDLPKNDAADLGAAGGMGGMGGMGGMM
T2 sequence (P10809 whole entry): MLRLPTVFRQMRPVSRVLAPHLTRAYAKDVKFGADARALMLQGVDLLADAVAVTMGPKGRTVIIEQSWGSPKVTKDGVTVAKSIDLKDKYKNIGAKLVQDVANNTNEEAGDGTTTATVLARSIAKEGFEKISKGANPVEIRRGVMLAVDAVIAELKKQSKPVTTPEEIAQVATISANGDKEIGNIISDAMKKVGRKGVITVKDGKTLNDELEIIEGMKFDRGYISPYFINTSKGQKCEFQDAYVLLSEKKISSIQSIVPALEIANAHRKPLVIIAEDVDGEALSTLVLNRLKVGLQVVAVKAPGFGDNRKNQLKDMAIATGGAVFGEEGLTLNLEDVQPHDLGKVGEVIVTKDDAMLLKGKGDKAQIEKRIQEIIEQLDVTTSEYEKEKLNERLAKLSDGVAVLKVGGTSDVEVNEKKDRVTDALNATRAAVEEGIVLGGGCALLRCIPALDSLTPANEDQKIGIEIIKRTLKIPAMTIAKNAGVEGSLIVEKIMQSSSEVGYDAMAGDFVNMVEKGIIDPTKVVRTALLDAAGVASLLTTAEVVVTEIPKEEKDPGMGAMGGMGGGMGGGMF
T2 sequence (P61604 whole entry, further chain): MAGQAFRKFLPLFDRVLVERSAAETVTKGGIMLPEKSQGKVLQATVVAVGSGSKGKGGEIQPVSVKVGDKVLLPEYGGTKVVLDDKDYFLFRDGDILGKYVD

Row | SMILES | IC50 (E. coli GroEL/ES [1]) | IC50 (E. coli GroEL/ES [2]) | EC50 (Bacillus subtilis) | EC50 [3] | EC50 (Staphylococcus aureus [4]) | EC50 (Escherichia coli [5]) | EC50 [6] | IC50 (HSP60/HSP10 [7]) | EC50 (Pseudomonas aeruginosa) | EC50 (Escherichia coli [8]) | IC50 (E. coli GroEL/ES [9]) | EC50 (Enterobacter cloacae) | EC50 (Enterococcus faecium) | IC50 (E. coli GroEL/ES [10]) | IC50 (HSP60/HSP10 [11]) | EC50 (Acinetobacter baumannii) | EC50 (Staphylococcus aureus [12]) | EC50 (Escherichia coli [13]) | EC50 (HEK293) | IC50 (E. coli GroEL/ES [14])
1 | Nc1ccc(Nc2nc(-c3ccc(O)c(O)c3)cs2)cc1 | > 62.5 µM | 1.7 µM | > 100 µM | > 100 µM | > 100 µM | > 100 µM | > 100 µM | > 250 µM | > 100 µM | 84 µM | > 250 µM | > 100 µM | > 100 µM | 2.7 µM | 10 µM | 81 µM | > 100 µM | > 100 µM | 98 µM | –
2 | COC(=O)c1ccc(-c2ccc(/C=C3/SC(=S)NC3=O)o2)cc1 | > 62.5 µM | 3 µM | 16 µM | 41 µM | 1.5 µM | > 100 µM | > 100 µM | > 250 µM | > 100 µM | 7.6 µM | > 250 µM | > 100 µM | > 100 µM | 4.8 µM | 16 µM | > 100 µM | 13 µM | > 100 µM | 44 µM | 8.1 µM
3 | CNC(=O)Oc1c(Br)cc2sc(=O)oc2c1Br | > 62.5 µM | 0.89 µM | 43 µM | > 100 µM | 74 µM | > 100 µM | > 100 µM | > 250 µM | > 100 µM | > 100 µM | > 250 µM | > 100 µM | > 100 µM | 2.6 µM | 1.8 µM | > 100 µM | 45 µM | > 100 µM | > 100 µM | 5.3 µM
4 | Cc1ccc(S(=O)(=O)Nc2ccc(-c3nc4ccc(NS(=O)(=O)c5ccc(C)cc5)cc4[nH]3)cc2)cc1 | > 62.5 µM | 30 µM | > 100 µM | 29 µM | > 100 µM | > 100 µM | > 100 µM | 106 µM | > 100 µM | > 100 µM | 119 µM | > 100 µM | > 100 µM | 7.5 µM | 89 µM | > 100 µM | > 100 µM | > 100 µM | 34 µM | > 100 µM
5 | O=C(Nc1cc([N+](=O)[O-])ccc1O)c1ccc2c(c1)C(=O)N(Cc1ccccc1)C2=O | > 62.5 µM | 28 µM | > 100 µM | > 100 µM | 15 µM | > 100 µM | > 100 µM | > 250 µM | 85 µM | > 100 µM | 187 µM | > 100 µM | > 100 µM | 24 µM | 38 µM | > 100 µM | > 100 µM | > 100 µM | > 100 µM | > 100 µM

From ChEMBL document CHEMBL3808280, “GroEL/ES inhibitors as potential antibiotics” (Bioorg Med Chem Lett, 2016)
